According to ChEMBL document CHEMBL4190408 (J Med Chem, 2018):
Values after ≈ are worked out from the molar mass of the structure shown. Active and inactive are the calls of the source. No cut-off for these calls is given here.

How the values were obtained:
Mus musculus [1] = assay: Immunosuppressive activity in Balb/c mouse assessed as inhibition of anti-CD3-mediated T-cell activation by measuring IFNgamma release in plasma at 100 mg/kg, po pretreated for 30 mins followed by anti-CD3 stimulation measured after 180 mins by ELISA relative to control; assay type: functional
Outline: (§1)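 Balb/C mice (n=8 per group) were dosed orally with 1, 10 or 100 mpk in 0.1% Tween 80, 0.1% silicone antifoam, 1% methylcellulose (400 cps) vehicle, before anti-CD3 challenge. IFNγ release (pg/ml) was measured over a time course. Percent inhibition is the mean (±SEM) relative to the vehicle-treated positive control.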

physchem [2] = settings: phosphate buffer, pH 7.4
Mus musculus [3] = assay: Clearance in Balb/c mouse at 1 mg/kg, iv; assay type: ADME, organism-based; settings: in vivo
Outline: (§2)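 Intravenous PK in male Balb/C mice, n=3, at 1 mpk. Vehicle was 30% DMA or 15% NMP, depending on the compound.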

Mus musculus [4] = assay: (§3) Inhibition of allograft rejection in Balb/c mouse heterotopic cardiac transplantation model using C57BL/6 as cardiac donor assessed as long-term graft survival rate by measuring cardiac allograft function by daily palpitation at 100 mg/kg administered via oral gavage as qd for 28 days measured after treatment withdrawal; assay type: functional, organism-based
Mus musculus [5] = assay: as §3, with “relative to control” for “measured after treatment withdrawal”; assay type: functional; settings: 672 h
[6] = molecular target: Phosphatidylinositol 4-kinase alpha (Homo sapiens) (UniProt P42356); assay: Inhibition of PI4K3alpha (unknown origin) at 10 uM
Salmonella typhimurium [7] = assay: Genotoxicity in Salmonella typhimurium TA1537 up to 1667 ug/plate in presence or absence of liver S9 fraction by Ames test; assay type: toxicity, organism-based; settings: salmonella enterica subsp. enterica serovar typhimurium
Outline: (§4)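 Three-strain bacterial miniAMES with TA1537, TA98 and TA100, with and without S9 activation. Top concentrations 500 and 1667 µg.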

Mus musculus [8] = assay: Unbound Cmax in Balb/c mouse at 100 mg/kg, po after 1 hr; assay type: ADME, organism-based; settings: in vivo
Mus musculus [9] = assay: Immunosuppressive activity in Balb/c mouse assessed as inhibition of anti-CD3-mediated T-cell activation by measuring IFNgamma release in plasma at 10 mg/kg, po pretreated for 30 mins followed by anti-CD3 stimulation measured after 180 mins by ELISA relative to control; assay type: functional; outline: as §1
Mus musculus [10] = assay: Immunosuppressive activity in po dosed Balb/c mouse assessed as inhibition of anti-CD3-mediated T-cell activation by measuring IFNgamma release in plasma pretreated for 30 mins followed by anti-CD3 stimulation measured after 180 mins by ELISA; assay type: functional, organism-based; outline: as §1
in vitro [11] = settings: mouse, liver microsomes
in vitro [12] = settings: human, liver microsomes
Mus musculus [13] = assay: Half life in Balb/c mouse at 1 mg/kg, iv; assay type: ADME, organism-based; settings: in vivo; outline: as §2
Cytochrome P450 3A4 = Cytochrome P450 3A4 (Homo sapiens, UniProt P08684)
[14] = molecular target: Phosphatidylinositol 4-kinase type 2-alpha (Homo sapiens) (UniProt Q9BTU6); assay: Inhibition of recombinant human full length GST-tagged PI4K2alpha expressed in insect cells at 10 uM
[15] = Unbound Tmax in Balb/c mouse at 10 to 100 mg/kg, po; assay type: ADME, organism-based; settings: in vivo, read-out: fTmax
Mus musculus [16] = assay: Unbound AUC (infinity) in Balb/c mouse at 30 mg/kg, po after 1 hr; assay type: ADME, organism-based; settings: in vivo
Mus musculus [17] = assay: Unbound AUC in Balb/c mouse at 1 mg/kg, iv; assay type: ADME, organism-based; settings: in vivo; outline: as §2
[18] = Apparent clearance in Balb/c mouse at 10 mg/kg, po after 1 hr; assay type: ADME, organism-based; settings: in vivo
Mus musculus [19] = assay: Immunosuppressive activity in Balb/c mouse assessed as inhibition of anti-CD3-mediated T-cell activation by measuring IFNgamma release in plasma at 1 mg/kg, po pretreated for 30 mins followed by anti-CD3 stimulation measured after 180 mins by ELISA relative to control; assay type: functional; outline: as §1
Mus musculus [20] = assay: Oral bioavailability in Balb/c mouse at 10 mg/kg after 1 hr; assay type: ADME, organism-based; settings: in vivo, 1 h
Outline: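 Male Balb/C mice, n=3. Oral dose of 10 mpk as a homogeneous suspension of crystalline solid in 0.1% Tween 80, 0.1% silicone antifoam, 1% methylcellulose (400 cps) in water. I.v. dose of 1 mpk in 30% DMA or 15% NMP, depending on the compound. Bioavailability was extrapolated from the i.v./p.o. experiments.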

[21] = Apparent clearance in Balb/c mouse at 30 mg/kg, po after 1 hr; assay type: ADME, organism-based; settings: in vivo
[22] = Fraction unbound in mouse blood; assay type: ADME, tissue-based
Salmonella typhimurium [23] = assay: Genotoxicity in Salmonella typhimurium TA100 up to 1667 ug/plate in presence or absence of liver S9 fraction by Ames test; assay type: toxicity, organism-based; settings: salmonella enterica subsp. enterica serovar typhimurium; outline: as §4
[24] = Apparent clearance in Balb/c mouse at 100 mg/kg, po after 1 hr; assay type: ADME, organism-based; settings: in vivo
Mus musculus [25] = assay: Unbound AUC (infinity) in Balb/c mouse at 100 mg/kg, po after 1 hr; assay type: ADME, organism-based; settings: in vivo
physchem [26] = settings: pH 7.4 solution
Mus musculus [27] = assay: Unbound AUC (infinity) in Balb/c mouse at 10 mg/kg, po after 1 hr; assay type: ADME, organism-based; settings: in vivo
Mus musculus [28] = assay: Immunosuppressive activity in OXA-induced Balb/c mouse T-cell dependent model of antibody response assessed as inhibition of IgG1 production in serum at 100 mg/kg, po qd pretreated for 30 mins followed by OXA challenge measured on day 7 post dose by ELISA; assay type: functional, organism-based
[29] = molecular target: Voltage-gated inwardly rectifying potassium channel KCNH2 (Homo sapiens, UniProt Q12809)
Mus musculus [30] = assay: Unbound Cmax in Balb/c mouse at 10 mg/kg, po after 1 hr; assay type: ADME, organism-based; settings: in vivo
Salmonella typhimurium [31] = assay: Genotoxicity in Salmonella typhimurium TA98 up to 1667 ug/plate in presence or absence of liver S9 fraction by Ames test; assay type: toxicity, organism-based; settings: salmonella enterica subsp. enterica serovar typhimurium; outline: as §4
Mus musculus [32] = assay: Volume of distribution at steady state in Balb/c mouse at 1 mg/kg, iv; assay type: ADME, organism-based; settings: in vivo; outline: as §2
Mus musculus [33] = assay: Unbound Cmax in Balb/c mouse at 30 mg/kg, po after 1 hr; assay type: ADME, organism-based; settings: in vivo
Mus musculus [34] = assay: Immunosuppressive activity in OXA-induced Balb/c mouse T-cell dependent model of antibody response assessed as inhibition of IgG1 production in serum at 100 mg/kg, po qd pretreated for 30 mins followed by OXA challenge measured on day 14 post dose by ELISA; assay type: functional, organism-based
[35] = molecular target: Phosphatidylinositol 4-kinase type 2-beta (Homo sapiens) (UniProt Q8TCG2); assay: Inhibition of recombinant human full length GST-tagged PI4K2beta expressed in insect cells at 10 uM
Phosphatidylinositol 4-kinase type 2-beta (Homo sapiens), sequence (Q8TCG2 whole entry): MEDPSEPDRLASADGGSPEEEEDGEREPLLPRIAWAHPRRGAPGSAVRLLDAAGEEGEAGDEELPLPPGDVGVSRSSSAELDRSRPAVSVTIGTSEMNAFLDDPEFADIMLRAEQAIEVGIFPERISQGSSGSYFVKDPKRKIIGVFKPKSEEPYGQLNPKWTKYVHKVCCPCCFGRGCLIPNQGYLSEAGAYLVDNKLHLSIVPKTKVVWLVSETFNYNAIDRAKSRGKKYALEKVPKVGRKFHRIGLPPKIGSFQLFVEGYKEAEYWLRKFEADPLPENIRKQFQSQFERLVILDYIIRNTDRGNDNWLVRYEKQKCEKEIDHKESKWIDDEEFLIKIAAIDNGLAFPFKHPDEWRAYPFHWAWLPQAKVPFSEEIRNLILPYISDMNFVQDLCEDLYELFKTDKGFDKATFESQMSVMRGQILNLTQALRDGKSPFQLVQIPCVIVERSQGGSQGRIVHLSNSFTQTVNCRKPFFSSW

Phosphatidylinositol 4-kinase type 2-alpha (Homo sapiens), sequence (Q9BTU6 whole entry): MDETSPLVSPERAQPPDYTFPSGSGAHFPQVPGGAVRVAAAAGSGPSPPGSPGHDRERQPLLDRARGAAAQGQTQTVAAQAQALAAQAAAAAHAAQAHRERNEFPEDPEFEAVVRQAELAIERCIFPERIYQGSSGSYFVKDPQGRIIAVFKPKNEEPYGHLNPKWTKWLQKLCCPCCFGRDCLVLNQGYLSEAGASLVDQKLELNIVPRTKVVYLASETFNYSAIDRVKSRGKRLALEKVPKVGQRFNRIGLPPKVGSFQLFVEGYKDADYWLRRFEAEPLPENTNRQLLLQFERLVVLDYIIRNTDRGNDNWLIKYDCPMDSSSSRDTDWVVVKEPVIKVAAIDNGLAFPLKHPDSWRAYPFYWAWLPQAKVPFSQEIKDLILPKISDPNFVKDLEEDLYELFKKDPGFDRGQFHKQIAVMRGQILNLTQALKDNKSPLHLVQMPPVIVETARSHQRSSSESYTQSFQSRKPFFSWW
Voltage-gated inwardly rectifying potassium channel KCNH2, sequence (Q12809 whole entry): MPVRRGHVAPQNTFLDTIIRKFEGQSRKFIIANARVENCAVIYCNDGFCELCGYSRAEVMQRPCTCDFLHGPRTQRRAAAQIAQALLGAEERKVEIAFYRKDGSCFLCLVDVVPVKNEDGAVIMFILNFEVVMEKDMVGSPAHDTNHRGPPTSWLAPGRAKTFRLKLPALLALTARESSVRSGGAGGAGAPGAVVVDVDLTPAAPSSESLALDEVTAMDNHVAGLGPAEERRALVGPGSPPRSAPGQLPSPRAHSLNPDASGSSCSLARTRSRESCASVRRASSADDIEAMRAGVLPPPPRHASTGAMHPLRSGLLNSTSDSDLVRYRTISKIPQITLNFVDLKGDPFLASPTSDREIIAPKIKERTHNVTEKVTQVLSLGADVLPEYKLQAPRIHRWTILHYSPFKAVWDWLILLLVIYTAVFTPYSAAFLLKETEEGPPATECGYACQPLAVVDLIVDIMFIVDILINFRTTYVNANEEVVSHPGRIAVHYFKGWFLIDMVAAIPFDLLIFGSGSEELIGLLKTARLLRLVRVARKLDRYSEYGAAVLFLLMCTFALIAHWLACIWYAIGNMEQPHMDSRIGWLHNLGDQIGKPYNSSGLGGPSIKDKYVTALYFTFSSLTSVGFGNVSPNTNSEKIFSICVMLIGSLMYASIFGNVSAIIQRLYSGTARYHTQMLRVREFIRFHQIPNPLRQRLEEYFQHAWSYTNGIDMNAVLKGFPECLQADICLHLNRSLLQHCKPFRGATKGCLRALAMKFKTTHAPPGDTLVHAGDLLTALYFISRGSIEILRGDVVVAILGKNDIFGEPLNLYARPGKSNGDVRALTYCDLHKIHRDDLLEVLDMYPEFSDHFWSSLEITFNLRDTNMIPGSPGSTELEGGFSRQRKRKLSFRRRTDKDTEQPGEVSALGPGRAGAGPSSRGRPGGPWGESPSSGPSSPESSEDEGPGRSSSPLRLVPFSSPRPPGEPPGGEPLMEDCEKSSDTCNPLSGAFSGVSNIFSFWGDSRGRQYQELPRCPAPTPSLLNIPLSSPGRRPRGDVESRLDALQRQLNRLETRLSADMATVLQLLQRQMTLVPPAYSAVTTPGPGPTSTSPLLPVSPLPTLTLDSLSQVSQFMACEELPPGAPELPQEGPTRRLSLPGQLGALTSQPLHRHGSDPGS
Phosphatidylinositol 4-kinase alpha (Homo sapiens), sequence (P42356 whole entry, looked up): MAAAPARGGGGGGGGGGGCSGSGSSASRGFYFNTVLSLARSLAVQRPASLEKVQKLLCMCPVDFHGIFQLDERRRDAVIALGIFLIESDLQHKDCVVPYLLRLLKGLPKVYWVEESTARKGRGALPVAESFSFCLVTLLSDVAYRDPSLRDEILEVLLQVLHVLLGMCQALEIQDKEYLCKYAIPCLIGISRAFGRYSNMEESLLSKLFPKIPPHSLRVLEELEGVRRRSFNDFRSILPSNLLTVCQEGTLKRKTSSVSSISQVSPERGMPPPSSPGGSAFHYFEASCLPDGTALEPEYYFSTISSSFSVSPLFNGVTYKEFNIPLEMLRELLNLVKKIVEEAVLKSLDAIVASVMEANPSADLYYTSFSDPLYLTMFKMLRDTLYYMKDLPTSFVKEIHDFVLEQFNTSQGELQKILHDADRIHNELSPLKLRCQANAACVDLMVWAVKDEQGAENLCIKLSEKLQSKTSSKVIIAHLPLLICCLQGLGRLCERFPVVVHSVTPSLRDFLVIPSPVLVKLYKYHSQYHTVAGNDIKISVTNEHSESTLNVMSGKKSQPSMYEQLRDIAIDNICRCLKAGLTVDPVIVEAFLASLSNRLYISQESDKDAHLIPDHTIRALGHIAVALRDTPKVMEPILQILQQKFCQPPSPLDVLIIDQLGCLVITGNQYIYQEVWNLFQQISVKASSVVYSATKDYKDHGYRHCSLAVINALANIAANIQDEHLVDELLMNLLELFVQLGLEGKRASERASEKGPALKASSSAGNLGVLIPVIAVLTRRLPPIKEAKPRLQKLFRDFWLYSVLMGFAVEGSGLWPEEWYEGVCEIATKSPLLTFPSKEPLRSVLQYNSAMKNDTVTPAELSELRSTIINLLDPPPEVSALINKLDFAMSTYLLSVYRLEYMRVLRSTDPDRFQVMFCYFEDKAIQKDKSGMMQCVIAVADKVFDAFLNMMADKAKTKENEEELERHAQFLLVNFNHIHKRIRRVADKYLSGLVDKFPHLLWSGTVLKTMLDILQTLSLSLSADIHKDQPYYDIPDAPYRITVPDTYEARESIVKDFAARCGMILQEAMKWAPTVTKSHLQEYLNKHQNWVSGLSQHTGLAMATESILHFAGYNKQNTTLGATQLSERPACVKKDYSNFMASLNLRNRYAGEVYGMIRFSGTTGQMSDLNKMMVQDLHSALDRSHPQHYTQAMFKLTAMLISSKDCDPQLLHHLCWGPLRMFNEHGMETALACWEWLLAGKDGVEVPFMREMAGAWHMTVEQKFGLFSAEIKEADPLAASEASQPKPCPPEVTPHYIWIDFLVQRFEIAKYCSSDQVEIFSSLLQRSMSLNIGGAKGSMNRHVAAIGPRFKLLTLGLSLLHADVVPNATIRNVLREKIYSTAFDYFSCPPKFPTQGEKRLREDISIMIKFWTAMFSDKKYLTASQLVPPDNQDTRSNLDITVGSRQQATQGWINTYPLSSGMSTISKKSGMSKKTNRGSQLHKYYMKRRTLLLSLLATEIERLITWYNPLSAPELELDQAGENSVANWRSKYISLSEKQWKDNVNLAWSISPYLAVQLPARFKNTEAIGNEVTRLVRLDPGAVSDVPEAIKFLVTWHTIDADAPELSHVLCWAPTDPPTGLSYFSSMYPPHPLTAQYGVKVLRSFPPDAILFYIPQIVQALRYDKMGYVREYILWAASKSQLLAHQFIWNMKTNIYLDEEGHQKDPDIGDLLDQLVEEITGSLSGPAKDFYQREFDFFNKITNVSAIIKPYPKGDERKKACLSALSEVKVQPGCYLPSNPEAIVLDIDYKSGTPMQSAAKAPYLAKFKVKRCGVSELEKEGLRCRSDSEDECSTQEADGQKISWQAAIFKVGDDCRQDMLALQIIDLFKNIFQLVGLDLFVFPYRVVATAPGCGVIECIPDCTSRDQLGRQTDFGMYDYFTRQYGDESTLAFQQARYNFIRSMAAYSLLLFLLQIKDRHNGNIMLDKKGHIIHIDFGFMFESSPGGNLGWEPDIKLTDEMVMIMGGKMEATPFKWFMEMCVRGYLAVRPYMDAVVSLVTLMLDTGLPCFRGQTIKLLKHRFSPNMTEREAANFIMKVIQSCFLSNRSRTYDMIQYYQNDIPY
Cytochrome P450 3A4, sequence (P08684 whole entry): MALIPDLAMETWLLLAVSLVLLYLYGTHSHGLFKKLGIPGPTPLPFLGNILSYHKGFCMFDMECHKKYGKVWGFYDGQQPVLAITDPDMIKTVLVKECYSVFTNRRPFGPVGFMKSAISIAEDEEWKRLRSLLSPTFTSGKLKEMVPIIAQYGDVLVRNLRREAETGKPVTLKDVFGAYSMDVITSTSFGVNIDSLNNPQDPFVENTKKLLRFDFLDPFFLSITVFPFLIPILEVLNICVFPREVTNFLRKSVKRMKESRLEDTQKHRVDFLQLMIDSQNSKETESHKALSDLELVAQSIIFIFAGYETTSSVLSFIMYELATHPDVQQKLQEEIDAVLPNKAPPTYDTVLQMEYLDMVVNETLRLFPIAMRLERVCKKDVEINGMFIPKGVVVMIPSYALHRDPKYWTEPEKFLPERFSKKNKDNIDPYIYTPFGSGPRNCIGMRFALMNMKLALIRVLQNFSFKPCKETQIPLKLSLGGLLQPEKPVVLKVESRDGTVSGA

SMILES: COc1ccc(NC(=O)N2CCN(c3nc(N)nc4scnc34)CC2)cc1
- inhibition in vivo at 100 mg/kg (Mus musculus [1]): 87.5%
- logD at 1.5 h (physchem [2]): 1.85
- CL (Mus musculus [3]): Nd(Insoluble)
- inhibition (Mus musculus [4]): Active
- survival at 100 mg/kg (Mus musculus [5]): 50%
- inhibition [6]: inactive
- Activity (Salmonella typhimurium [7]): Non-Toxic
- fCmax (Mus musculus [8]): 967 nM
- inhibition in vivo at 10 mg/kg (Mus musculus [9]): 54.9%
- inhibition (Mus musculus [10]): Dose-dependent effect
- microsomal CLint at 0.75 h, 3 µM (in vitro [11]): 15 µL/min/mg
- microsomal CLint at 0.75 h, 3 µM (in vitro [12]): 21 µL/min/mg
- t1/2 (Mus musculus [13]): Nd(Insoluble)
- IC50 (Cytochrome P450 3A4): > 20 µM
- inhibition [14]: inactive
- Tmax [15]: 1 h
- fAUC (Mus musculus [16]): 0.769 µM·h
- fAUC (Mus musculus [17]): Nd(Insoluble)
- CL/F [18]: 80 mL/min/kg
- inhibition in vivo at 1 mg/kg (Mus musculus [19]): 24.6%
- F (Mus musculus [20]): Nd(Insoluble)
- CL/F [21]: 112 mL/min/kg
- fraction unbound [22]: 0.061
- Activity (Salmonella typhimurium [23]): Non-Toxic
- CL/F [24]: 86 mL/min/kg
- fAUC (Mus musculus [25]): 3.907 µM·h
- solubility kinetic at 1.5 h (physchem [26]): 85 µM (≈ 32.8 µg/mL)
- fAUC (Mus musculus [27]): 0.332 to 0.333 µM·h
- inhibition (Mus musculus [28]): Active
- IC50 [29]: 28 µM
- fCmax (Mus musculus [30]): 154 nM
- Activity (Salmonella typhimurium [31]): Non-Toxic
- Vdss (Mus musculus [32]): Nd(Insoluble)
- fCmax (Mus musculus [33]): 444 nM
- inhibition (Mus musculus [34]): Active
- inhibition [35]: inactive
